{
  "source": "ChEMBL document CHEMBL2010761",
  "about": "“NO-SSRIs: Nitric Oxide Chimera Drugs Incorporating a Selective Serotonin Reuptake Inhibitor” (ACS Med Chem Lett, 2011)",
  "key": {"[1]": {"target": "Sodium-dependent serotonin transporter (Homo sapiens) (UniProt P31645)", "sequence (P31645 whole entry, looked up)": "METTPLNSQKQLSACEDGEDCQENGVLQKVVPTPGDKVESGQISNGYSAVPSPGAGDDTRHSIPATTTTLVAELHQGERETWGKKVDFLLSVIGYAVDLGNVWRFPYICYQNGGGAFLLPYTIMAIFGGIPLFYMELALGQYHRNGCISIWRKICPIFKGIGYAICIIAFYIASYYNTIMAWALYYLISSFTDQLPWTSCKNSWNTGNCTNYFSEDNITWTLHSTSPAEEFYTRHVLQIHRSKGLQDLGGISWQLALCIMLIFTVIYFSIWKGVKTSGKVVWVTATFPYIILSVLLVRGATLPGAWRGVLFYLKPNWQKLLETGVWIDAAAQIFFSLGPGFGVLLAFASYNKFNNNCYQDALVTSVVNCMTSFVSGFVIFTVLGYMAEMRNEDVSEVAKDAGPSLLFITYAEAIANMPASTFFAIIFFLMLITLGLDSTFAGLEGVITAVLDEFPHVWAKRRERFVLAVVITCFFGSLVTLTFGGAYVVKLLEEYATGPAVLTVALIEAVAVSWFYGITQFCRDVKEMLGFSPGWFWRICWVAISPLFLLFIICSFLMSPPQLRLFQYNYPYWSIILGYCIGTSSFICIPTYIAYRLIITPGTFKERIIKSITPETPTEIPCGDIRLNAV", "test": "Inhibition of human SERT-mediated serotonin reuptake in HEK293 cells at 100 nM relative to fluoxetine", "assay_type": "cell-based", "method_in_brief": "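HEK-293 cells stably transfected with human SERT cDNA were used to measure serotonin reuptake with test compounds at 100 nM. […] Means ± SEM from three separate experiments.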"}, "Mus musculus [2]": {"test_system": "Mus musculus", "test": "Antiamnesic activity in scopolamine-induced C57BL/6 mouse assessed as aversive memory measuring increase in latency to enter dark area at 1.54 mg/kg, ip administered 20 mins prior training measured after 48 hrs by step-through passive avoidance task analysis relative to control", "assay_type": "functional, organism-based", "design": "dose 1.54 mg/kg", "method_in_brief": "(§1)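 Mice trained 2 h after habituation. Scopolamine 1 mg/kg in saline given ip 30 min before training, test drug in 25% DMSO given ip 20 min before training. Footshock 0.6 mA for 2 s on entering the dark compartment, with the door closing. Latency to enter the dark chamber recorded 48 h after training, drug-free. N = 9–11. Means and SEMs; ANOVA with Tukey post hoc test.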"}, "Rattus norvegicus [3]": {"test_system": "Rattus norvegicus", "test": "Antidepressant activity in Sprague-Dawley rat assessed as decrease in immobility time at 10 mg/kg, ip administered 1, 5 and 24 hrs prior test by forced swimming task analysis relative to control", "assay_type": "functional, organism-based", "design": "dose 10 mg/kg", "method_in_brief": "(§2)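 Male Sprague-Dawley rats, 200–250 g, given a 15 min pre-swim in the water tank 24 h before testing. Drug or vehicle given ip at 24, 5 and 1 h before the test. The 5 min test was scored in 60 blocks of 5 s for struggle, swimming and immobility. Means and SEMs; ANOVA with Tukey post hoc test.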"}, "Rattus norvegicus [4]": {"test_system": "Rattus norvegicus", "test": "Antidepressant activity in Sprague-Dawley rat assessed as increase in swimming time at 10 mg/kg, ip administered 1, 5 and 24 hrs prior test by forced swimming task analysis relative to control", "assay_type": "functional, organism-based", "design": "dose 10 mg/kg", "method_in_brief": "as §2"}, "Rattus norvegicus [5]": {"test_system": "Rattus norvegicus", "test": "Antidepressant activity in Sprague-Dawley rat assessed as change in struggle time at 10 mg/kg, ip administered 1, 5 and 24 hrs prior test by forced swimming task analysis relative to control", "assay_type": "functional, organism-based", "design": "dose 10 mg/kg", "method_in_brief": "as §2"}, "Mus musculus [6]": {"test_system": "Mus musculus", "test": "Antiamnesic activity in scopolamine-induced C57BL/6 mouse assessed as aversive memory measuring increase in latency to enter dark area at 1 mg/kg, ip administered 20 mins prior training measured after 48 hrs by step-through passive avoidance task analysis relative to control", "assay_type": "functional, organism-based", "design": "dose 1 mg/kg", "method_in_brief": "as §1"}, "[7]": {"test": "Prodrug activation in PBS at pH 7 assessed as hydrolysis of compound to fluoxetine at 200 uM by HPLC-UV analysis", "conditions": "buffer, pH 7, 200 µM"}, "[8]": {"test": "Prodrug activation in PBS at pH 7.4 assessed as hydrolysis of compound to fluoxetine at 200 uM by HPLC-UV analysis", "conditions": "buffer, pH 7.4, 200 µM"}, "[9]": {"test": "Prodrug activation in PBS at pH 8 assessed as hydrolysis of compound to fluoxetine at 200 uM by HPLC-UV analysis", "conditions": "buffer, pH 8, 200 µM"}, "[10]": {"test": "Prodrug activation in PBS at pH 7 to 8 assessed as hydrolysis of compound to fluoxetine at 200 uM after 7 hrs by HPLC-UV analysis", "conditions": "buffer, pH 7, 7 h"}, "[11]": {"test": "Half life in PBS at pH 7 to 8 assessed as hydrolysis of compound to fluoxetine at 200 uM by HPLC-UV analysis", "assay_type": "physicochemical"}, "[12]": {"test": "Prodrug activation in PBS assessed as production of NO at 500 uM after 30 mins by chemiluminescence assay", "conditions": "buffer, 0.5 h", "method_in_brief": "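Compound (500 μM) was mixed with glutathione-containing PBS in a sealed vessel. NO in the headspace was measured by chemiluminescence after 30 min.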"}, "Plasma [13]": {"test_system": "Plasma", "test": "Prodrug activation in mouse plasma assessed as formation of fluoxetine at 15 mg/kg, ip after 20 mins by LC-MS/MS analysis", "assay_type": "organism-based", "design": "dose 15 mg/kg, route intraperitoneal", "conditions": "in vivo"}, "Plasma [14]": {"test_system": "Plasma", "test": "Prodrug activation in mouse plasma assessed as formation of fluoxetine at 15 mg/kg, ip after 120 mins by LC-MS/MS analysis", "assay_type": "organism-based", "design": "dose 15 mg/kg, route intraperitoneal", "conditions": "in vivo, 2 h"}, "Brain [15]": {"test_system": "Brain", "test": "Prodrug activation in mouse brain assessed as formation of fluoxetine at 15 mg/kg, ip after 20 mins by LC-MS/MS analysis", "assay_type": "organism-based", "design": "dose 15 mg/kg, route intraperitoneal", "conditions": "in vivo"}, "Brain [16]": {"test_system": "Brain", "test": "Prodrug activation in mouse brain assessed as formation of fluoxetine at 15 mg/kg, ip after 120 mins by LC-MS/MS analysis", "assay_type": "organism-based", "design": "dose 15 mg/kg, route intraperitoneal", "conditions": "in vivo, 2 h"}, "Rattus norvegicus [17]": {"test_system": "Rattus norvegicus", "test": "Antidepressant activity in Sprague-Dawley rat assessed as decrease in immobility time at 26.5 mg/kg, ip administered 1, 5 and 24 hrs prior test by forced swimming task analysis relative to control", "assay_type": "functional, organism-based", "design": "dose 26.5 mg/kg", "method_in_brief": "(§3)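 Drug was given ip at 24, 5 and 1 h before the 5 min test, which was scored in 60 blocks of 5 s for struggle, swimming and immobility durations. Comparison was against vehicle by ANOVA with Tukey's post hoc test; means ± SEM.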"}, "Rattus norvegicus [18]": {"test_system": "Rattus norvegicus", "test": "Antidepressant activity in Sprague-Dawley rat assessed as increase in swimming time at 26.5 mg/kg, ip administered 1, 5 and 24 hrs prior test by forced swimming task analysis relative to control", "assay_type": "functional, organism-based", "design": "dose 26.5 mg/kg", "method_in_brief": "as §3"}, "Rattus norvegicus [19]": {"test_system": "Rattus norvegicus", "test": "Antidepressant activity in Sprague-Dawley rat assessed as change in struggle time at 26.5 mg/kg, ip administered 1, 5 and 24 hrs prior test by forced swimming task analysis relative to control", "assay_type": "functional, organism-based", "design": "dose 26.5 mg/kg", "method_in_brief": "as §3"}, "Mus musculus [20]": {"test_system": "Mus musculus", "test": "Antiamnesic activity in scopolamine-induced C57BL/6 mouse assessed as aversive memory measuring increase in latency to enter dark area at 2.05 mg/kg, ip administered 20 mins prior training measured after 48 hrs by step-through passive avoidance task analysis relative to control", "assay_type": "functional, organism-based", "design": "dose 2.05 mg/kg", "method_in_brief": "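Mice received scopolamine (1 mg/kg in physiological saline, ip) 30 min before training, and test drug in 25% DMSO ip 20 min before training. Training came 2 h after habituation: the animal was placed in the lit compartment, and entry to the dark side triggered door closure and a 0.6 mA, 2 s footshock. Latency to enter the dark chamber was retested 48 h later with no drug. N = 9–11; means ± SEM; ANOVA with Tukey's post hoc test.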"}},
  "note": "Activity calls are given as the source filed them. The calls are words filed in the database; no cut-off is given here.",
  "data": [
    {"smiles": "O=C(SCCO[N+](=O)[O-])N1CC[C@@H](c2ccc(F)cc2)[C@H](COc2ccc3c(c2)OCO3)C1", "values": [
      {"measurement": "Efficacy", "setting": "[1]", "value": "< 15", "unit": "%"}
    ]},
    {"smiles": "CNCCC(Oc1ccc(C(F)(F)F)cc1)c1ccccc1", "note": "(stereo unspecified)", "values": [
      {"measurement": "Activity", "setting": "Mus musculus [2]", "value": "inactive"}
    ]},
    {"smiles": "Cc1ncsc1CCO[N+](=O)[O-]", "values": [
      {"measurement": "Activity", "setting": "Rattus norvegicus [3]", "value": "Active"},
      {"measurement": "Activity", "setting": "Rattus norvegicus [4]", "value": "Active"},
      {"measurement": "Activity", "setting": "Rattus norvegicus [5]", "value": "Active"},
      {"measurement": "Activity", "setting": "Mus musculus [6]", "value": "Active"}
    ]},
    {"smiles": "CN(CCC(Oc1ccc(C(F)(F)F)cc1)c1ccccc1)C(=O)SCCO[N+](=O)[O-]", "note": "(stereo unspecified)", "values": [
      {"measurement": "Efficacy", "setting": "[1]", "value": "< 15", "unit": "%"},
      {"measurement": "Drug metabolism", "setting": "[7]", "value": "Active"},
      {"measurement": "Drug metabolism", "setting": "[8]", "value": "Active"},
      {"measurement": "Drug metabolism", "setting": "[9]", "value": "Active"},
      {"measurement": "Drug metabolism", "setting": "[10]", "value": "Active"},
      {"measurement": "half-life at 200 µM", "setting": "[11]", "value": 1.67, "unit": "h"},
      {"measurement": "Drug metabolism", "setting": "[12]", "value": 8.9, "unit": "nM"},
      {"measurement": "Drug metabolism", "setting": "Plasma [13]", "value": "Active"},
      {"measurement": "Drug metabolism", "setting": "Plasma [14]", "value": "Active"},
      {"measurement": "Drug metabolism", "setting": "Brain [15]", "value": "Active"},
      {"measurement": "Drug metabolism", "setting": "Brain [16]", "value": "Active"},
      {"measurement": "Activity", "setting": "Rattus norvegicus [17]", "value": "Active"},
      {"measurement": "Activity", "setting": "Rattus norvegicus [18]", "value": "Active"},
      {"measurement": "Activity", "setting": "Rattus norvegicus [19]", "value": "Active"},
      {"measurement": "Activity", "setting": "Mus musculus [20]", "value": "Active"}
    ]}
  ]
}
